Laboratory results: ChEMBL document CHEMBL4732162, “Design, synthesis and evaluation of novel ErbB/HDAC multitargeted inhibitors with selectivity in EGFR mutant cell lines” (Eur J Med Chem, 2021)
Calls of active or inactive are those of the source. No cut-off for these calls is given here.

Key:
[1] = target: T1, Epidermal growth factor receptor (Homo sapiens, UniProt P00533); assay: Inhibition of EGFR in human NCI-H1975 cells assessed as reduction in EGFR phosphorylation at Tyr-1068 residues at 1 uM after 48 hrs by Western blot analysis; assay type: cell-based
T1 sequence (P00533 whole entry): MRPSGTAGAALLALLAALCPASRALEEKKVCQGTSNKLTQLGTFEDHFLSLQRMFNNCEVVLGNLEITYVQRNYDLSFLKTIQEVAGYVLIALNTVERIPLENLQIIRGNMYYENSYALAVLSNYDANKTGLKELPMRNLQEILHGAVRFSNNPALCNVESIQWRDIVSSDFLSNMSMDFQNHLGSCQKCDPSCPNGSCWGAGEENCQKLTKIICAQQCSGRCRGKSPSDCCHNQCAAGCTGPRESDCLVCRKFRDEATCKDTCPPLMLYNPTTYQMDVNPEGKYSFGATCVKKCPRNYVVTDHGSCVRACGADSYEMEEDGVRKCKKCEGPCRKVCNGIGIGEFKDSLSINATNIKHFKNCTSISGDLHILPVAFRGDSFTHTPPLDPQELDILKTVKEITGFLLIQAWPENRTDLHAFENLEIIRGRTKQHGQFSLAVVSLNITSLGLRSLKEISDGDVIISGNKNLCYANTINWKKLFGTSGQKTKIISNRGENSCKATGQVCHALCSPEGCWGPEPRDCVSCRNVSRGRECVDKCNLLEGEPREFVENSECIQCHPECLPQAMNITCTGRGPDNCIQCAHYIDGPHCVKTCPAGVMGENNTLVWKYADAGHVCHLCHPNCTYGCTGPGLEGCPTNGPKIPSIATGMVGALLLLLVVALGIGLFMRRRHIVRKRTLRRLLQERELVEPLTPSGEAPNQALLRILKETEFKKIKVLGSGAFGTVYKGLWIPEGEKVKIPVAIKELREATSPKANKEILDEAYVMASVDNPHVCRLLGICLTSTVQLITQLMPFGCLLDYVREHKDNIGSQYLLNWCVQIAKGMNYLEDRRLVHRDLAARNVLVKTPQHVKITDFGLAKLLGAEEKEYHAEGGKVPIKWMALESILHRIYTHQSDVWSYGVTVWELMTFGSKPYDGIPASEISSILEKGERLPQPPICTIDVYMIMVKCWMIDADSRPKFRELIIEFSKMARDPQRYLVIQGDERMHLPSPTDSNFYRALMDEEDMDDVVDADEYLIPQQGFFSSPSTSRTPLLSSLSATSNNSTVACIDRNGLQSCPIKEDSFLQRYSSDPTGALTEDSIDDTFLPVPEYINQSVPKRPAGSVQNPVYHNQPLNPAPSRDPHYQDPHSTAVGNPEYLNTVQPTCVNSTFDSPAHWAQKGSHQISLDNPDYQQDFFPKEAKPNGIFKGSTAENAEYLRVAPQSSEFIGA
Method in brief: (§1)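 Cells were treated with compound for 48 h and lysed on ice for 30 min in RIPA buffer with protease and phosphatase inhibitors. Lysates were cleared at 14000 g, 4 °C, and protein quantified by BCA. Samples were boiled in loading buffer, run on 10–12% SDS-PAGE and transferred to PVDF. Membranes were blocked 2 h, incubated in primary antibody overnight at 4 °C, then in secondary antibody 2 h at room temperature.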

SK-BR-3 = assay: Antiproliferation activity against human SK-BR-3 cells incubated for 72 hrs by MTT assay; assay type: functional, cell-based; conditions: SK-BR-3, 72 h
Method in brief: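 MTT assay. About 0.5–1 × 10⁴ cells/well were pre-incubated 12 h at 37 °C in 5% CO₂, then exposed to a concentration series of compound for 72 h. Formazan was dissolved in DMSO and absorbance read at 490 nm. Three wells per condition, three independent experiments. IC50 is the mean ± SD from the dose-response curves.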

[2] = target: T1, Epidermal growth factor receptor; assay: Inhibition of EGFR in human NCI-H1975 cells assessed as reduction in EGFR phosphorylation at Tyr-1173 residues at 1 uM after 48 hrs by Western blot analysis; assay type: cell-based; method in brief: as §1
[3] = target: Receptor tyrosine-protein kinase erbB-2 (Homo sapiens, UniProt P04626); assay: Inhibition of HER2 (unknown origin) by mobility shift assay
Chain of Receptor tyrosine-protein kinase erbB-2 (P04626 whole entry): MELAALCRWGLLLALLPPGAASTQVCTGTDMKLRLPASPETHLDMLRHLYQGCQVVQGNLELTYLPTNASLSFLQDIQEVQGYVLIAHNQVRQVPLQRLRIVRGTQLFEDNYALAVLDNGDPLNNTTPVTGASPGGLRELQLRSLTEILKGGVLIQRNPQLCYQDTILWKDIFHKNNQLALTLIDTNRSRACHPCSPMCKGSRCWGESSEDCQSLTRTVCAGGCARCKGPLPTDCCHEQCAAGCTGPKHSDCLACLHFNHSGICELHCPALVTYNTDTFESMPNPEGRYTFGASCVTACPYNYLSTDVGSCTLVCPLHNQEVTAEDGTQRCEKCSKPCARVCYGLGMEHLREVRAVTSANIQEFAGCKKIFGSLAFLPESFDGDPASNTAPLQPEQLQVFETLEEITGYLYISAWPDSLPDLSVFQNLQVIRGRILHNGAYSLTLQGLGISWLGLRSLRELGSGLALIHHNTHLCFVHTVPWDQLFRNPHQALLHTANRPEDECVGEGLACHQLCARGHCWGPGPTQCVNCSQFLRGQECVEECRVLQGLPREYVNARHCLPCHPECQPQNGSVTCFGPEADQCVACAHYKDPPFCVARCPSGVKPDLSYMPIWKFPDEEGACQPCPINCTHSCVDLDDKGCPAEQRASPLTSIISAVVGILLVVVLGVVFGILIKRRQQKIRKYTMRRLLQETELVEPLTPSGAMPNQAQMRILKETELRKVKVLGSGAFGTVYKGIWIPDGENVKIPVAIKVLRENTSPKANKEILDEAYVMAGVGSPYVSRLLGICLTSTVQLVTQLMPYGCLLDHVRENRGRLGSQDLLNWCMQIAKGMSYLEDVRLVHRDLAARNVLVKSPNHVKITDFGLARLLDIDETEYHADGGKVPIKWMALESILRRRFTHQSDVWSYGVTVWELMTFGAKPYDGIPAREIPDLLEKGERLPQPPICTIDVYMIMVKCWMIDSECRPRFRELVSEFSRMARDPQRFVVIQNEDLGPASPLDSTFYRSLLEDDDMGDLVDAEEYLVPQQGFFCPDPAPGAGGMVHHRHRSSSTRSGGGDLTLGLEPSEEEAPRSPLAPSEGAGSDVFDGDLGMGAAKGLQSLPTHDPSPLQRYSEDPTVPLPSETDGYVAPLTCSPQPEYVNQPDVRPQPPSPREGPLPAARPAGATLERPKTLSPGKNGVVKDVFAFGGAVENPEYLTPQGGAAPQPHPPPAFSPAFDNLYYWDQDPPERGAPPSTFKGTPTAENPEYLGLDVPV
Method in brief: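 In vitro kinase activity was measured by mobility shift assay, run by a contract provider.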

A549 = assay: Antiproliferative activity against human A549 cells incubated for 72 hrs by MTT assay; assay type: functional, cell-based; conditions: A549, 72 h
A-431 = assay: Antiproliferative activity against human A431 cells incubated for 72 hrs by MTT assay; assay type: functional, cell-based; conditions: A-431, 72 h
Histone deacetylase 1 = Histone deacetylase 1 (Homo sapiens, UniProt Q13547); assay: Inhibition of HDAC1 (unknown origin)
[4] = target: T1, Epidermal growth factor receptor; assay: Inhibition of EGFR (unknown origin) by mobility shift assay
[5] = target: Epidermal growth factor receptor (Homo sapiens, UniProt P00533, L858R); assay: Inhibition of EGFR L858R (unknown origin) by mobility shift assay
Chain of Epidermal growth factor receptor (Homo sapiens, UniProt P00533, L858R) (P00533 25-1210 L858R limits assumed): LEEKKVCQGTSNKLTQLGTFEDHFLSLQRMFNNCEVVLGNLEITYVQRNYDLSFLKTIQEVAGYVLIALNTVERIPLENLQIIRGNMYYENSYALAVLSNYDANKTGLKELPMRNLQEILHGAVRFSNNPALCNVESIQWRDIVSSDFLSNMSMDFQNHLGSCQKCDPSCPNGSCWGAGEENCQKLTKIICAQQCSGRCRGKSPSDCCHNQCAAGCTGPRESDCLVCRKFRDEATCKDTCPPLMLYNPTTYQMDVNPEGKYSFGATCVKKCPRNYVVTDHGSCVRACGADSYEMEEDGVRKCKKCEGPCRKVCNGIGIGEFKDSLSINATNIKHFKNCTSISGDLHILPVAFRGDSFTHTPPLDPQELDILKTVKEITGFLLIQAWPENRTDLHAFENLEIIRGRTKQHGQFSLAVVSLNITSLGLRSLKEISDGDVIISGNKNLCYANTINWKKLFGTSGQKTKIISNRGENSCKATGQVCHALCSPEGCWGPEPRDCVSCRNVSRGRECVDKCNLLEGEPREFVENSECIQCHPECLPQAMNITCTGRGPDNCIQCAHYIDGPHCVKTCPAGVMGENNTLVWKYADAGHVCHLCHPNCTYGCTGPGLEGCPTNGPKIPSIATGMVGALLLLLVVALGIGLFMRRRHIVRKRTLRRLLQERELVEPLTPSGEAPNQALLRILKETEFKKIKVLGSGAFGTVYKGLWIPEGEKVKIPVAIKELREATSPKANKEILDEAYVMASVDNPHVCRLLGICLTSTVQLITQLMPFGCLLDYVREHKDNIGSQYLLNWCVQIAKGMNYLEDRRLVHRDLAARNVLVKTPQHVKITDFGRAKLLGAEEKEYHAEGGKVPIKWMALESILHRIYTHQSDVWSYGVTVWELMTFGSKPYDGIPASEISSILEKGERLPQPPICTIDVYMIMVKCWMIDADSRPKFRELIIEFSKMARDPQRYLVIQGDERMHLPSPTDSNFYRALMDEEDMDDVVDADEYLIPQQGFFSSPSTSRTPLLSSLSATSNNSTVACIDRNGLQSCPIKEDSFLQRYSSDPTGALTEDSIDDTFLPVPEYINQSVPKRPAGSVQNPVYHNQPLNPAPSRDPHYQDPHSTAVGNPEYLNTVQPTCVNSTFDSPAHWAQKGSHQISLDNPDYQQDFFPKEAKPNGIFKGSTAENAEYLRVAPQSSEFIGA

L02 = assay: cytotoxicity against human HL-7702 cells assessed as reduction of cell viability incubated for 72 hrs by MTT assay; assay type: ADME, cell-based; conditions: L02, 72 h
FHC = assay: Cytotoxicity against human FHC cells assessed as reduction of cell viability incubated for 72 hrs by MTT assay; assay type: ADME, cell-based
NCI-H838 = assay: Antiproliferation activity against human NCI-H838 cells incubated for 72 hrs by MTT assay; assay type: functional, cell-based; conditions: NCI-H838, 72 h
NCI-H1975 = assay: Antiproliferative activity against human NCI-H1975 cells incubated for 72 hrs by MTT assay; assay type: functional, cell-based; conditions: NCI-H1975, 72 h
[6] = target: Epidermal growth factor receptor (Homo sapiens, UniProt P00533, L858R/T790M); assay: Inhibition of EGFR L858R/T790M (unknown origin) by mobility shift assay
Chain of Epidermal growth factor receptor (Homo sapiens, UniProt P00533, L858R/T790M) (P00533 25-1210 T790M/L858R limits assumed): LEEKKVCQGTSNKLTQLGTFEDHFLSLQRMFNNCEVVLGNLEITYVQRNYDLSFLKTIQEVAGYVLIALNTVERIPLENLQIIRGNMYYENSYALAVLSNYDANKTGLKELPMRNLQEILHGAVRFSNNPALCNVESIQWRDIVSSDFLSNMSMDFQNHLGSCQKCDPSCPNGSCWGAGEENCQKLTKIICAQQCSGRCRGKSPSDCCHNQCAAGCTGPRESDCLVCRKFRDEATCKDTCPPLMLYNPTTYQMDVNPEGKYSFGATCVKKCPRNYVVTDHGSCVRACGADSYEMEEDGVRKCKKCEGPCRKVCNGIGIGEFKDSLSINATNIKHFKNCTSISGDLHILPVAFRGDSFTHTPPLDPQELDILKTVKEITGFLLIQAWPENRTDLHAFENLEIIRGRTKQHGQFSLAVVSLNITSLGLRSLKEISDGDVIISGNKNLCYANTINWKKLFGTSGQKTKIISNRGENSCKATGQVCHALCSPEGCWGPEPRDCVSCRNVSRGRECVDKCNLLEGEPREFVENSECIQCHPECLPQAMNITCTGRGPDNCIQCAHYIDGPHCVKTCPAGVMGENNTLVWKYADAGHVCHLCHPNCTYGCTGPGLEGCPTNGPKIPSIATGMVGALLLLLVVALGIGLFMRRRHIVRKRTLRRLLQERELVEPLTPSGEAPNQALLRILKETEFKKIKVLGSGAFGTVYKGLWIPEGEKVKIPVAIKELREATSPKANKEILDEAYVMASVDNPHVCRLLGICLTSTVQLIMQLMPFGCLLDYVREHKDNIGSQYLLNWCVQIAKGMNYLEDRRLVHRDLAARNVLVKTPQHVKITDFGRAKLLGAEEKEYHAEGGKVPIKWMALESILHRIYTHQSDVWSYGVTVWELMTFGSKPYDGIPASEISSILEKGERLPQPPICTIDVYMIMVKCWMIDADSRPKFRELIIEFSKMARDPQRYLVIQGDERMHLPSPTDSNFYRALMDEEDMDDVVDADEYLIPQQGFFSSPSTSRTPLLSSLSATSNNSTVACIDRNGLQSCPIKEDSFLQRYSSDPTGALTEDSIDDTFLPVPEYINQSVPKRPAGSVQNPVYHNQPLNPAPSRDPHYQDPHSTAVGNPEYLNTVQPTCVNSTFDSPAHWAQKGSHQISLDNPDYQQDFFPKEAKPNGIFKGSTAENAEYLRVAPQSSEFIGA

[7] = target: Histone deacetylase (Homo sapiens) (UniProt Q13547+O15379+Q9UBN7+Q92769+Q9UQL6+Q8WUI4+Q9BY41+Q96DB2+P56524+Q9UKV0+Q969S8); assay: Inhibition of HDAC in human NCI-H1975 cells assessed as increase in histone H3 acetylation at 2.5 uM after 1 to 12 hrs by Western blot analysis; assay type: cell-based; conditions: time lower 1.0 hrs, time upper […]

| SMILES | inhibition [1] | IC50 (SK-BR-3) | inhibition [2] | IC50 [3] | IC50 (A549) | IC50 (A-431) | IC50 (Histone deacetylase 1) | IC50 [4] | IC50 [5] | IC50 (L02) | IC50 (FHC) | IC50 (NCI-H838) | IC50 (NCI-H1975) | IC50 [6] | inhibition [7] |
| --- | --- | --- | --- | --- | --- | --- | --- | --- | --- | --- | --- | --- | --- | --- | --- |
| O=C(CCCCCCC(=O)Nc1ccccc1)NO [VORINOSTAT] | inactive | 2.13 µM | inactive | – | – | – | – | – | – | – | – | – | – | – | – |
| C=CC(=O)Nc1cc2c(Nc3ccc(OCc4cccc(F)c4)c(Cl)c3)ncnc2cc1OCc1cn(CCCC(=O)NO)nn1 | – | 20.2 µM | – | 3.7 nM | > 50 µM | 19.9 µM | > 1000 nM | 1.8 nM | 2.9 nM | > 25 µM | > 25 µM | > 50 µM | 12 µM | 15 nM | – |
| COc1cc2ncnc(Nc3ccc(F)c(Cl)c3)c2cc1OCCCN1CCOCC1 | – | – | – | – | – | – | – | – | – | – | – | – | – | – | Active |
| C=CC(=O)Nc1cc2c(Nc3cccc(Cl)c3F)ncnc2cc1OCc1cn(CCC(=O)NO)nn1 | – | > 50 µM | – | 13 nM | > 50 µM | 15 µM | 44 nM | 0.34 nM | 1.1 nM | > 25 µM | > 25 µM | > 50 µM | 6.61 µM | 8.3 nM | – |
| C=CC(=O)Nc1cc2c(Nc3ccc(OCc4cccc(F)c4)c(Cl)c3)ncnc2cc1OCc1cn(CCC(=O)NO)nn1 | – | 24.8 µM | – | 3.7 nM | > 50 µM | 16.3 µM | > 1000 nM | 1.1 nM | 2.2 nM | > 25 µM | > 25 µM | > 50 µM | 21 µM | 16 nM | – |
| C=CC(=O)Nc1cc2c(Nc3ccc(F)c(Cl)c3)ncnc2cc1OCc1cn(CCCCC(=O)NO)nn1 | – | 20 µM | – | 7.3 nM | > 50 µM | 15 µM | 292 nM | 0.35 nM | 0.88 nM | > 25 µM | > 25 µM | > 50 µM | 2.5 µM | 1.8 nM | – |
| C=CC(=O)Nc1cc2c(Nc3cccc(Cl)c3F)ncnc2cc1OCc1cn(CCCC(=O)NO)nn1 | – | > 50 µM | – | 8 nM | > 50 µM | 16.9 µM | 34 nM | – | – | > 25 µM | > 25 µM | > 50 µM | 2.8 µM | – | – |
| C=CC(=O)Nc1cc2c(Nc3ccc(F)c(Cl)c3)ncnc2cc1OCc1cn(CCC(=O)NO)nn1 | – | > 50 µM | – | 5.4 nM | > 50 µM | 22.1 µM | 93 nM | 0.33 nM | 1.1 nM | > 25 µM | > 25 µM | > 50 µM | 4.45 µM | 2.3 nM | – |
| C=CC(=O)Nc1cc2c(Nc3cccc(Cl)c3F)ncnc2cc1OCc1cn(CCCCC(=O)NO)nn1 | – | > 50 µM | – | 16 nM | > 50 µM | 15.6 µM | 132 nM | 0.44 nM | 1.2 nM | > 25 µM | > 25 µM | > 50 µM | 4.18 µM | 17 nM | – |
| C=CC(=O)Nc1cc2c(Nc3ccc(OCc4cccc(F)c4)c(Cl)c3)ncnc2cc1OCc1cn(CCCCC(=O)NO)nn1 | – | 16 µM | – | 3.8 nM | > 50 µM | 18.8 µM | > 1000 nM | 1.5 nM | 2.6 nM | > 25 µM | > 25 µM | > 50 µM | 14.5 µM | 14 nM | – |
